Source: PubChem BioAssay
FLuc inh counter: firefly luciferase enzyme inhibitors, primary screen, artefact control for luciferase-based inhibitor screens, biochemical, luminescence, ATPLite; Luciferin 4-monooxygenase (Photinus pyralis), P08659; 10 min; inhibition, % at 10 µM; actives 1.5% (n = 200,000);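 active = inhibition above about 50% when tested at 10 µM, limit read from the data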
Target sequence (P08659 whole entry, looked up): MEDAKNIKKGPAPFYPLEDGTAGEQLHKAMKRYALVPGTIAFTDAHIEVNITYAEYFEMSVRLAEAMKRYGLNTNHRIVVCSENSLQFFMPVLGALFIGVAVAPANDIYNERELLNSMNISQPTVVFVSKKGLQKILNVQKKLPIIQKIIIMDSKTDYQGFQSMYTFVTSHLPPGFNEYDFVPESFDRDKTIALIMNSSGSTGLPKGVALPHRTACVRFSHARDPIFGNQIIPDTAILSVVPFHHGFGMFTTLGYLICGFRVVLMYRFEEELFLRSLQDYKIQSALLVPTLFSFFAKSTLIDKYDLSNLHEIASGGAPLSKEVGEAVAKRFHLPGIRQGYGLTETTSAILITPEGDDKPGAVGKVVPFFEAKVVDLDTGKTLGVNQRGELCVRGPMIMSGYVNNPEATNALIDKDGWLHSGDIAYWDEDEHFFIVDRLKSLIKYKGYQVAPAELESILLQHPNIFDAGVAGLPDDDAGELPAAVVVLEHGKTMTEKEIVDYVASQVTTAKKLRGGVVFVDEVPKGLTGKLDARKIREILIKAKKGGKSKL
FLuc stim CS: FLuc activators, initial screening, artefact control for FLuc-dependent activation tests, biochemical, ATPlite luminescence | Luciferin 4-monooxygenase (Photinus pyralis), P08659 | ATPlite luciferase biochemical, 10 min; 0 = ATP-free wells, 1 = DMSO control | activation factor at 10 µM | 200,000 tested, under 10 active | AID 1027, 2008;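 active = luciferase activation factor, scaled between plate controls, of at least 2 with compound at 10 µM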
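System: Luciferase/luciferin detection reagent, cell-free biochemical luciferase assay | Medium: PBS buffer for ATP | Dosing: Test compounds dosed from 2 mM stocks in 100% DMSO | Timing: 10 min at ambient temperature | Signal: Luminescence measurement of luciferase light output | Evaluation: Luciferase activation, seen as luminescence increase over controls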
APP 5'UTR act: activators of APP 5'UTR luciferase reporter, primary screen, SH-SY5Y cells; SH-SY5Y APP 5'UTR luciferase reporter, luminescence; zero percent = DMSO vehicle wells; activation, % at 2 µM; actives 1% (n = 190,000); AID 1276, 2008;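 active = activation above a set limit, based on mean plus 3 SD of controls, cut at about 140% in these data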
NF-kB neuron act: activators of NF-kB expression in neurons, primary screen, cell-based, HTS; human neuronal cells, NF-kB reporter expression; active compounds read high; fold change at 12.5 µM; actives 1.6% (n = 190,000); AID 1239, 2008; in the data active = fold change above about 3.3
STAT1 activator: STAT1 signaling activators, primary screen, cell-based, HTS, luciferase reporter; NIH 3T3 STAT1-luciferase reporter, IFN-gamma, luminescence; 100% = IFN-gamma alone, no compound; AID 932, 2007; activation (% of control), % at 5.5 µM; actives 2.6% (n = 200,000);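 active = activation above the screen-wide mean activation plus 3 SD, cut at about 130% in these data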
A number is an active result; i = inactive; nt = no result given. This is a sample that favours compounds with a hit; in the whole collection about 4.1% have one here.

SMILES | FLuc inh counter | FLuc stim CS | APP 5'UTR act | NF-kB neuron act | STAT1 activator
O=C(COc1ccc(Br)cc1Br)NC(=O)NC1CCCC1 | i | i | i | 3.41 | 142.3
CC(=O)CSc1ccc(-c2nc3cc(C)c(C)cc3[nH]2)cn1 | 85 | i | i | i | i
CN(C)c1ccc(N=Cc2ccco2)cc1 | i | i | 152.8 | i | 150.4
Cc1[nH]c2c(ccc3ccccc32)c1C1C(CCN)C1(C)C (stereo not drawn) | i | i | i | i | i
COc1ccc(C2(C)NC(=O)N(CC(=O)Nc3ccc(-c4nc5ccc(C)cc5s4)cc3)C2=O)cc1 (stereo not drawn) | i | i | 171.0 | nt | 143.8
CCOc1ccc(NC(=O)CN(C)Cc2cc(=O)n3c(-c4ccccc4)csc3n2)cc1OCC | i | i | i | i | i
O=C(/C=C/Nc1ccccc1F)c1cccs1 | 95 | i | 175 | 7.2 | i
Cc1c(/C=C/C(=O)c2ccc(C(C)C)cc2)cnn1C | 58 | i | i | i | i
COC(=O)c1[nH]c2ccc(Br)cc2c1NC(=O)CN1CCN(C2CCCCC2)CC1 | i | i | i | 4.05 | i
CC(=O)Cc1nsc(Nc2ccc(F)cc2)n1 | i | i | i | i | i
O=C(Nc1cccnc1)c1cc(-c2ccccc2)on1 | 65 | i | i | i | i
CSc1ccc(C2c3[nH]c4ccccc4c3CCN2C(=O)c2cc(C)n(C)n2)cc1 (stereo not drawn) | i | i | i | i | 132.3
O=C(/C=C/N1CCOCC1)c1cc2ccccc2o1 | i | i | i | i | i
Cn1[nH]c(C(F)(F)F)c(C=Nc2ccc(Cl)cc2)c1=O | i | i | 182 | i | i
COc1ccc(C(=O)Nc2cc3c(oc2=O)CCCC3=O)cc1 | i | i | i | i | 138
O=C(Oc1ccccc1O)c1cccc2ccccc12 | i | i | i | 3.5 | i
Cc1ccc(-c2cnc3cc(C)nn3c2)cc1 | 91.2 | i | 146.7 | 5.67 | i
COc1ccc(NC2=C(Cl)C(=O)N(CCc3ccccc3)C2=O)c(OC)c1 | i | i | i | i | i
O=C(Cn1cnc2ccccc2c1=O)NCc1ccc2c(c1)OCO2 | i | i | i | i | i
CCCCOc1ncnc2c1[nH]c1ccc(OC)cc12 | i | i | i | 4.4 | 137
Cc1cccc(N=Nc2c(C)[nH]n(C(N)=S)c2=O)c1C | i | i | i | i | 130.6
Cc1ccc(C(=O)N/N=C(/CC(=O)c2cccs2)C(F)(F)F)cc1 | i | i | i | i | i
CC1CC1C(=O)Nc1nc(-c2ccccn2)cs1 (stereo not drawn) | i | i | i | i | i
Clc1nc(CN2CCCCC2)nc2sc3c(c12)CCCC3 | i | i | i | 3.6 | i
Cc1ccc(C(=O)c2cc([N+](=O)[O-])ccc2N2CCOCC2)c(C)c1 | i | i | i | 5.4 | i
SMILES | FLuc inh counter | FLuc stim CS | APP 5'UTR act | NF-kB neuron act | STAT1 activator
Nc1ccc2nc(-c3ccccc3)[nH]c2c1 | 57.3 | i | i | i | 130.7
Cc1ccc2nc(-c3ccc(NC(=O)COC(=O)c4ccc(=O)[nH]c4)cc3)sc2c1 | 50.4 | i | 165.0 | 6.49 | 135.3
COc1ccc(-n2c(=O)c3c4c(sc3n3c(C)nnc23)CCCC4)cc1 | nt | nt | i | nt | i
CCn1cc(CN2N=C(C)CC2c2ccccc2)c(C)n1 (stereo not drawn) | i | i | i | i | i
O=C(O)c1ccc(Sc2nnnn2-c2ccccc2)c([N+](=O)[O-])c1 | i | i | i | i | i
COc1cc(CC(=O)NCc2ccc3c(c2)OCO3)cc(OC)c1OC | i | i | i | i | i
Cc1ccc(CO/N=C\Cc2snc(Sc3ncc(C(F)(F)F)cc3Cl)c2C#N)cc1 | i | i | i | i | i
COc1cccc(C(=O)Nc2cnn(C(C)C)c2)c1 | i | i | i | i | i
O=C(O)CSc1cccc[n+]1[O-] | i | i | i | i | i
CC1CCN(C(=O)c2cc(-c3ccccc3O)on2)CC1 | i | i | i | 7.3 | i
O=c1c2c(nc3cc(-c4ccccc4)[nH]n13)CCC2 | 60.8 | i | i | 3.69 | 134.8
COc1cccc(C2Cc3ccccc3C(=O)O2)c1 (stereo not drawn) | i | i | i | i | i
Cc1cccc(-c2noc(CCc3ccccc3)n2)c1 | i | i | i | i | i
Cc1cccc(-c2noc(CN(C(=O)C(c3ccccc3)c3ccccc3)C(C)C)n2)c1 | i | i | i | i | i
CCOc1ccc(NC(=O)c2ccccc2OCC(=O)c2ccccc2)cc1 | 61 | i | i | i | i
CN1/C(=C\C(=O)c2cccs2)C(C)(C)c2ccccc21 | i | i | i | i | i
